Reference: article PMC8530978 (Bioorganic chemistry, 2021)

How the values were obtained:
[1] = system: acetylation of SMC3 in HeLaM cells; assay: Western blot of SMC3 acetylation in HeLaM cells; type: cell-based; conditions: overnight treatment
Procedure, shortened: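 Acetylated SMC3 detected by immunoblot with an anti-acetyl-SMC3 antibody, HRP-conjugated secondary antibody and enhanced chemiluminescence, imaged on film.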

[2] = system: histone H3 acetylation and tubulin acetylation in HCT116 cells; assay: Western blot of histone H3 and tubulin acetylation in HCT116 cells; type: cell-based, human; conditions: HCT116, 24 h, IPEs up to highest concentration 25 μM
Procedure, shortened: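 HCT116 cells (2 × 10^6 per T-25 flask) adhered overnight, then given test compound at 1, 10 or 25 μM, or DMSO, for 24 h. Lysed in RIPA; protein measured by BCA. Acetyl-histone H3 and acetyl-tubulin immunoblotted, detected with fluorescent secondary antibodies on an Odyssey scanner.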

[3] = system: mitotic spindle of HeLaM cells; type: cell-based; conditions: compound 10 μM + MG132 + ZM447439 (DMSO+MG132+ZM447439 3%)
[4] = system: HeLaM cells expressing mcherry-α-tubulin; assay: Spindle reassembly after recovery from cold shock; type: cell-based; conditions: 8 minutes post-rewarming, versus control
Procedure, shortened: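 HeLaM clone stably expressing mCherry-α-tubulin, treated with test compound or DMSO for 30 min at 37 °C, chilled 30 min at 4 °C, then rewarmed at 37 °C. Fixed at 0, 4, 8 and 20 min after rewarming; wide-field fluorescence imaging. Four repeats, 10–30 cells per condition per experiment. Blinded 8-min images scored, and spindle outlines traced to quantify morphology.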

[5] = target: tubulin heterodimers, purified from porcine brain (Sus scrofa, UniProt P02554); assay: Turbidity-based tubulin polymerization assay; type: biochemical; conditions: for Vmax of tubulin polymerization: 37 °C, exponential phase (DMSO 10 mOD/min)
Sequence of tubulin heterodimers, purified from porcine brain (P02554 whole entry): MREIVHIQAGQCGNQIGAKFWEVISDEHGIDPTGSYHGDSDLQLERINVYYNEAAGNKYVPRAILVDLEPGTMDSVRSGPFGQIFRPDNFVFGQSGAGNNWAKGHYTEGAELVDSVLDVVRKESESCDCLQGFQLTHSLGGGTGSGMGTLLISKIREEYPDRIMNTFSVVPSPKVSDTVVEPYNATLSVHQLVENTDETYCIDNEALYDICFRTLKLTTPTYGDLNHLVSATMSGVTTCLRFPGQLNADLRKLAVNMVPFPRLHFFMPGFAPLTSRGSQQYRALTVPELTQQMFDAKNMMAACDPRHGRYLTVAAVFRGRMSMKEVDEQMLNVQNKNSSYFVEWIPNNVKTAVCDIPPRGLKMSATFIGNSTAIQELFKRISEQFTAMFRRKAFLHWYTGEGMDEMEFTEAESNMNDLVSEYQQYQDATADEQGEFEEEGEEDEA
Sequence of tubulin heterodimers, purified from porcine brain (P02550 whole entry partner): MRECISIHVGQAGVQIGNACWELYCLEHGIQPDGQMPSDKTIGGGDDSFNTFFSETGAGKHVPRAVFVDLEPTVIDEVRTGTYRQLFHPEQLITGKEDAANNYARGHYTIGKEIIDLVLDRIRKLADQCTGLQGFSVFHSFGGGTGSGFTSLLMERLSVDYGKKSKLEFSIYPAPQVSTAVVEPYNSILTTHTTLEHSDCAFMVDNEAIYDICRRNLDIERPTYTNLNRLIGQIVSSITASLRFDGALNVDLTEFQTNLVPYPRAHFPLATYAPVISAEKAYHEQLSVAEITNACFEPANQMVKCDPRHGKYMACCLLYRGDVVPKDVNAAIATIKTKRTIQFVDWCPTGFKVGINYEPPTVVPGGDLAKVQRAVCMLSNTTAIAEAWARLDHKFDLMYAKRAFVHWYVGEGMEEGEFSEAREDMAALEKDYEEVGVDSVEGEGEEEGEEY

[6] = system: HCT 116 cells; assay: MTS reduction assay, antiproliferative activity on HCT 116; type: cell-based; conditions: Homo sapiens, HCT-116, 96 h
Procedure, shortened: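 HCT116 cells grown in McCoy's 5A with 10% FBS (37 °C, 5% CO2), seeded at 3 × 10^3/well in triplicate and left to adhere overnight. Exposed to test compound at 0.01–100 μM, or DMSO, for 96 h. MTS reagent added for 2 h at 37 °C; absorbance read at 490 nm. Curves of log(concentration) vs response fitted with a variable Hill slope.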

[7] = system: HDAC8-null and control HCT116 cells; assay: Cytotoxicity in HDAC8-null versus control HCT116 cells; type: cell-based, human; conditions: 10 μM
[8] = system: purified HDAC isoforms (HDAC1, 2, 3, 8 and HDAC6); assay: Single concentration; type: biochemical; conditions: 100 μM, HDAC1, 2, 3, 8 and 6
Procedure, shortened: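 Recombinant HDAC1, 2, 3, 6 or 8 (1 μL of enzyme stock at 3, 1, 30, 35 or 70 ng/μL respectively) in HDAC-Glo buffer, incubated 3 h at room temperature with test compound in DMSO. HDAC-Glo reagent then added; luminescence read every 3 min for 30 min. Peak signal corrected against a no-enzyme background and divided by the no-inhibitor signal to give % activity remaining.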

[9] = system: HeLaM cells; assay: Chromosome drops to determine mitotic index; type: cell-based; conditions: 10 μM, after release from thymidine block
Procedure, shortened: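 HeLaM cells held in S phase with a single 2 mM thymidine block overnight, washed in PBS and released into test compound for about 9 h, then given ZM447439 for 90 min. Attached and floating cells were pooled, trypsinized, swollen in 0.075 M KCl (10 min, 37 °C), fixed in methanol:acetic acid 3:1 and dropped onto slides. DAPI stain. Mitotic index scored blinded over at least three experiments.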

[10] = system: NCI sixty human tumor cell line panel; assay: NCI sixty human tumor cell line panel, single dose 10 μM; type: cell-based; conditions: Homo sapiens, read-out: Mean % growth at 10 μM
[11] = system: HeLaM cells; assay: Flow cytometry cell cycle analysis; type: cell-based
Procedure, shortened: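 5 × 10^5 HeLaM cells plated, treated next day with test compound or DMSO for 24, 48 or 72 h. All cells (floating and attached) collected and fixed in 70% ethanol (final). […] 10 μg/ml, 30 min, 37 °C, then propidium iodide in PBS + 2% FBS. SubG1 gated; subG1 excluded before modeling live-cell cycle distribution.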

[12] = system: HeLaM cells; assay: Phase contrast time lapse microscopy, mitotic duration; type: cell-based; conditions: asynchronous HeLaM cells, images every 12 min

| SMILES | SMC3 acetylation [1] | global histone H3 acetylation and tubulin acetylation [2] | spindle collapse [3] | abnormal spindles [4] | Vmax of tubulin polymerization ([5]; 10 μM compound) | Vmax of tubulin polymerization ([5]; 50 μM compound) | microtubule depolymerization upon cooling ([5]; 50 μM, cooling to ~15°C) | GI50 [6] | cell killing of parental and HDAC8-null cells [7] | activity remaining, each HDAC isoform [8] | mitotic arrest (mitotic index) [9] | activity at 10 µM [10] | cells in G2/M ([11]; 48 hours, subG1 excluded (DMSO 10%)) | subG1 population ([11]; 72 hr post treatment (DMSO 14%)) | mitotic duration / mitotic arrest [12] |
| --- | --- | --- | --- | --- | --- | --- | --- | --- | --- | --- | --- | --- | --- | --- | --- |
| O=C(Cc1ccc(/C=C/C(=O)c2ncc[nH]2)cc1)Nc1ccc(F)cc1 [IPE-7, (E)-2-(4-(3-(1H-Imidazol-2-yl)-3-oxoprop-1-en-1-yl)phenyl)-N-(4-fluorophenyl)acetamide] | no effect on SMC3 acetylation | no increase in global histone acetylation or tubulin acetylation | 97% | significantly more abnormal spindles | 5.5 mOD/min | 4.5 mOD/min | Depolymerization was accelerated | 6.95 µM | both parental and HDAC8-null cells were killed | 20–80% | arrested cells in mitosis | 27.5% | 36% | 58% | – |
| COc1ccc(Cn2ccc3ccc(C(=O)NO)cc32)cc1 [PCI34051, reference compound] | an increase in SMC3 acetylation | – | did not produce the same aberrant spindle | – | – | – | – | – | – | – | – | – | – | – | 1.5 h |
